The compounds below were run on CCRF-CEM (assay: Growth inhibition of human CCRF-CEM cells assessed as cell growth at 10 uM incubated for 48 hrs by sulforhodamine B assay relative to control). Details: read-out: Activity.
Assay type: functional
Procedure, shortened: (§1)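 NCI Developmental Therapeutics Program NCI60 panel. Compounds that were active in the 10 µM one-dose screen went on to dose–response testing. Growth at each concentration is expressed relative to untreated control (100%). GI50 (concentration giving 50% of maximal inhibition of proliferation) and TGI (concentration giving total growth inhibition) were derived from the curves.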

Row | Compound | growth at 10 µM [%]
1 | CCOc1ccc(-c2cc(N)n(S(=O)(=O)c3ccc(OC)cc3)n2)cc1 | 86.8

These compounds were tested on HL-60(TB) (assay: Growth inhibition of human HL-60(TB) cells assessed as cell growth at 10 uM incubated for 48 hrs by sulforhodamine B assay relative to control). Details: read-out: Activity.
Assay type: functional
Procedure, shortened: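 Screened by the NCI Developmental Therapeutics Program on its panel of 60 human tumour cell lines. Compounds were first tested at a single 10 µM dose, and compounds active there went to dose-response curves. Growth is expressed relative to untreated control (100%). GI50 (50% of maximal proliferation inhibition) and TGI (total growth inhibition) were derived from the dose-response data.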

Row | Compound | growth at 10 µM [%]
2 | CCOc1ccc(-c2cc(N)n(S(=O)(=O)c3ccc(OC)cc3)n2)cc1 | 126

The compounds below were run on MOLT-4 (assay: Growth inhibition of human MOLT-4 cells assessed as cell growth at 10 uM incubated for 48 hrs by sulforhodamine B assay relative to control). Details: read-out: Activity.
Assay type: functional
Procedure, shortened: (§2)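 Submitted to the NCI Developmental Therapeutics Program for the NCI60 human tumour cell line panel. First screen at a single 10 µM concentration. Read-out is growth relative to untreated control cells set at 100%.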

Row | Compound | growth at 10 µM [%]
3 | CCOc1ccc(-c2cc(N)n(S(=O)(=O)c3ccc(OC)cc3)n2)cc1 | 85.2

What follows are compounds tested on A549 (assay: Growth inhibition of human A549/ATCC cells assessed as cell growth at 10 uM incubated for 48 hrs by sulforhodamine B assay relative to control). Details: read-out: Activity.
Assay type: functional
Procedure, shortened: as §1

Row | Compound | growth at 10 µM [%]
4 | CCOc1ccc(-c2cc(N)n(S(=O)(=O)c3ccc(OC)cc3)n2)cc1 | 92.5

What follows are compounds tested on HOP-62 (assay: Growth inhibition of human HOP-62 cells assessed as cell growth at 10 uM incubated for 48 hrs by sulforhodamine B assay relative to control). Details: read-out: Activity.
Assay type: functional
Procedure, shortened: as §2

Row | Compound | growth at 10 µM [%]
5 | CCOc1ccc(-c2cc(N)n(S(=O)(=O)c3ccc(OC)cc3)n2)cc1 | 122

The compounds below were run on HOP-92 (assay: Growth inhibition of human HOP-92 cells assessed as cell growth at 10 uM incubated for 48 hrs by sulforhodamine B assay relative to control). Details: read-out: Activity.
Assay type: functional
Procedure, shortened: as §2

Row | Compound | growth at 10 µM [%]
6 | CCOc1ccc(-c2cc(N)n(S(=O)(=O)c3ccc(OC)cc3)n2)cc1 | 82.2

What follows are compounds tested on NCI-H226 (assay: Growth inhibition of human NCI-H226 cells assessed as cell growth at 10 uM incubated for 48 hrs by sulforhodamine B assay relative to control). Details: read-out: Activity.
Assay type: functional
Procedure, shortened: as §2

Row | Compound | growth at 10 µM [%]
7 | CCOc1ccc(-c2cc(N)n(S(=O)(=O)c3ccc(OC)cc3)n2)cc1 | 97.7

The compounds below were run on NCI-H322M (assay: Growth inhibition of human NCI-H322M cells assessed as cell growth at 10 uM incubated for 48 hrs by sulforhodamine B assay relative to control). Details: read-out: Activity.
Assay type: functional
Procedure, shortened: as §2

Row | Compound | growth at 10 µM [%]
8 | CCOc1ccc(-c2cc(N)n(S(=O)(=O)c3ccc(OC)cc3)n2)cc1 | 102

The compounds below were run on NCI-H460 (assay: Growth inhibition of human NCI-H460 cells assessed as cell growth at 10 uM incubated for 48 hrs by sulforhodamine B assay relative to control). Details: read-out: Activity.
Assay type: functional
Procedure, shortened: as §2

Row | Compound | growth at 10 µM [%]
9 | CCOc1ccc(-c2cc(N)n(S(=O)(=O)c3ccc(OC)cc3)n2)cc1 | 98.8

The compounds below were run on HCT-116 (assay: Growth inhibition of human HCT-116 cells assessed as cell growth at 10 uM incubated for 48 hrs by sulforhodamine B assay relative to control). Details: read-out: Activity.
Assay type: functional
Procedure, shortened: as §2

Row | Compound | growth at 10 µM [%]
10 | CCOc1ccc(-c2cc(N)n(S(=O)(=O)c3ccc(OC)cc3)n2)cc1 | 96

The compounds below were run on HCT-15 (assay: Growth inhibition of human HCT-15 cells assessed as cell growth at 10 uM incubated for 48 hrs by sulforhodamine B assay relative to control). Details: read-out: Activity.
Assay type: functional
Procedure, shortened: as §2

Row | Compound | growth at 10 µM [%]
11 | CCOc1ccc(-c2cc(N)n(S(=O)(=O)c3ccc(OC)cc3)n2)cc1 | 98.7

These compounds were tested on KM12 (assay: Growth inhibition of human KM12 cells assessed as cell growth at 10 uM incubated for 48 hrs by sulforhodamine B assay relative to control). Details: read-out: Activity.
Assay type: functional
Procedure, shortened: as §2

Row | Compound | growth at 10 µM [%]
12 | CCOc1ccc(-c2cc(N)n(S(=O)(=O)c3ccc(OC)cc3)n2)cc1 | 123

These compounds were tested on SF-295 (assay: Growth inhibition of human SF-295 cells assessed as cell growth at 10 uM incubated for 48 hrs by sulforhodamine B assay relative to control). Details: read-out: Activity.
Assay type: functional
Procedure, shortened: (§3)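 Run by the NCI Developmental Therapeutics Program as part of its 60-line human tumour panel. Each compound tested at a single 10 µM dose. Growth expressed as % relative to untreated control cells (100%).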

Row | Compound | growth at 10 µM [%]
13 | CCOc1ccc(-c2cc(N)n(S(=O)(=O)c3ccc(OC)cc3)n2)cc1 | 115

What follows are compounds tested on SF-539 (assay: Growth inhibition of human SF-539 cells assessed as cell growth at 10 uM incubated for 48 hrs by sulforhodamine B assay relative to control). Details: read-out: Activity.
Assay type: functional
Procedure, shortened: as §3

Row | Compound | growth at 10 µM [%]
14 | CCOc1ccc(-c2cc(N)n(S(=O)(=O)c3ccc(OC)cc3)n2)cc1 | 98.4

The compounds below were run on SNB-75 (assay: Growth inhibition of human SNB-75 cells assessed as cell growth at 10 uM incubated for 48 hrs by sulforhodamine B assay relative to control). Details: read-out: Activity.
Assay type: functional
Procedure, shortened: as §3

Row | Compound | growth at 10 µM [%]
15 | CCOc1ccc(-c2cc(N)n(S(=O)(=O)c3ccc(OC)cc3)n2)cc1 | 89.9

These compounds were tested on U-251 (assay: Growth inhibition of human U-251 cells assessed as cell growth at 10 uM incubated for 48 hrs by sulforhodamine B assay relative to control). Details: read-out: Activity.
Assay type: functional
Procedure, shortened: as §3

Row | Compound | growth at 10 µM [%]
16 | CCOc1ccc(-c2cc(N)n(S(=O)(=O)c3ccc(OC)cc3)n2)cc1 | 101

Each compound was assayed on Malme-3M (assay: Growth inhibition of human Malme-3M cells assessed as cell growth at 10 uM incubated for 48 hrs by sulforhodamine B assay relative to control). Details: read-out: Activity.
Assay type: functional
Procedure, shortened: as §2

Row | Compound | growth at 10 µM [%]
17 | CCOc1ccc(-c2cc(N)n(S(=O)(=O)c3ccc(OC)cc3)n2)cc1 | 114

Each compound was assayed on M14 (assay: Growth inhibition of human M14 cells assessed as cell growth at 10 uM incubated for 48 hrs by sulforhodamine B assay relative to control). Details: read-out: Activity.
Assay type: functional
Procedure, shortened: as §2

Row | Compound | growth at 10 µM [%]
18 | CCOc1ccc(-c2cc(N)n(S(=O)(=O)c3ccc(OC)cc3)n2)cc1 | 120

These compounds were tested on MDA-MB-435 (assay: Growth inhibition of human MDA-MB-435 cells assessed as cell growth at 10 uM incubated for 48 hrs by sulforhodamine B assay relative to control). Details: read-out: Activity.
Assay type: functional
Procedure, shortened: as §2

Row | Compound | growth at 10 µM [%]
19 | CCOc1ccc(-c2cc(N)n(S(=O)(=O)c3ccc(OC)cc3)n2)cc1 | 101

What follows are compounds tested on SK-MEL-28 (assay: Growth inhibition of human SK-MEL-28 cells assessed as cell growth at 10 uM incubated for 48 hrs by sulforhodamine B assay relative to control). Details: read-out: Activity.
Assay type: functional
Procedure, shortened: as §3

Row | Compound | growth at 10 µM [%]
20 | CCOc1ccc(-c2cc(N)n(S(=O)(=O)c3ccc(OC)cc3)n2)cc1 | 103

Each compound was assayed on SK-MEL-5 (assay: Growth inhibition of human SK-MEL-5 cells assessed as cell growth at 10 uM incubated for 48 hrs by sulforhodamine B assay relative to control). Details: read-out: Activity.
Assay type: functional
Procedure, shortened: as §3

Row | Compound | growth at 10 µM [%]
21 | CCOc1ccc(-c2cc(N)n(S(=O)(=O)c3ccc(OC)cc3)n2)cc1 | 97.5

What follows are compounds tested on UACC-257 (assay: Growth inhibition of human UACC-257 cells assessed as cell growth at 10 uM incubated for 48 hrs by sulforhodamine B assay relative to control). Details: read-out: Activity.
Assay type: functional
Procedure, shortened: as §3

Row | Compound | growth at 10 µM [%]
22 | CCOc1ccc(-c2cc(N)n(S(=O)(=O)c3ccc(OC)cc3)n2)cc1 | 86.6

Each compound was assayed on UACC-62 (assay: Growth inhibition of human UACC-62 cells assessed as cell growth at 10 uM incubated for 48 hrs by sulforhodamine B assay relative to control). Details: read-out: Activity.
Assay type: functional
Procedure, shortened: as §3

Row | Compound | growth at 10 µM [%]
23 | CCOc1ccc(-c2cc(N)n(S(=O)(=O)c3ccc(OC)cc3)n2)cc1 | 92.5

The compounds below were run on IGROV-1 (assay: Growth inhibition of human IGROV-1 cells assessed as cell growth at 10 uM incubated for 48 hrs by sulforhodamine B assay relative to control). Details: read-out: Activity.
Assay type: functional
Procedure, shortened: as §2

Row | Compound | growth at 10 µM [%]
24 | CCOc1ccc(-c2cc(N)n(S(=O)(=O)c3ccc(OC)cc3)n2)cc1 | 96.6

Each compound was assayed on OVCAR-5 (assay: Growth inhibition of human OVCAR-5 cells assessed as cell growth at 10 uM incubated for 48 hrs by sulforhodamine B assay relative to control). Details: read-out: Activity.
Assay type: functional
Procedure, shortened: as §3

Row | Compound | growth at 10 µM [%]
25 | CCOc1ccc(-c2cc(N)n(S(=O)(=O)c3ccc(OC)cc3)n2)cc1 | 107

What follows are compounds tested on NCI/ADR-RES (assay: Growth inhibition of human NCI/ADR-RES cells assessed as cell growth at 10 uM incubated for 48 hrs by sulforhodamine B assay relative to control). Details: read-out: Activity.
Assay type: functional
Procedure, shortened: as §2

Row | Compound | growth at 10 µM [%]
26 | CCOc1ccc(-c2cc(N)n(S(=O)(=O)c3ccc(OC)cc3)n2)cc1 | 103

What follows are compounds tested on A498 (assay: Growth inhibition of human A498 cells assessed as cell growth at 10 uM incubated for 48 hrs by sulforhodamine B assay relative to control). Details: read-out: Activity.
Assay type: functional
Procedure, shortened: as §1

Row | Compound | growth at 10 µM [%]
27 | CCOc1ccc(-c2cc(N)n(S(=O)(=O)c3ccc(OC)cc3)n2)cc1 | 92.5

These compounds were tested on RXF 393 (assay: Growth inhibition of human RXF 393 cells assessed as cell growth at 10 uM incubated for 48 hrs by sulforhodamine B assay relative to control). Details: read-out: Activity.
Assay type: functional
Procedure, shortened: as §3

Row | Compound | growth at 10 µM [%]
28 | CCOc1ccc(-c2cc(N)n(S(=O)(=O)c3ccc(OC)cc3)n2)cc1 | 95.9

The compounds below were run on SN12C (assay: Growth inhibition of human SN12C cells assessed as cell growth at 10 uM incubated for 48 hrs by sulforhodamine B assay relative to control). Details: read-out: Activity.
Assay type: functional
Procedure, shortened: as §3

Row | Compound | growth at 10 µM [%]
29 | CCOc1ccc(-c2cc(N)n(S(=O)(=O)c3ccc(OC)cc3)n2)cc1 | 85.5

Each compound was assayed on UO-31 (assay: Growth inhibition of human UO-31 cells assessed as cell growth at 10 uM incubated for 48 hrs by sulforhodamine B assay relative to control). Details: read-out: Activity.
Assay type: functional
Procedure, shortened: as §3

Row | Compound | growth at 10 µM [%]
30 | CCOc1ccc(-c2cc(N)n(S(=O)(=O)c3ccc(OC)cc3)n2)cc1 | 91.2

What follows are compounds tested on PC-3 (assay: Growth inhibition of human PC-3 cells assessed as cell growth at 10 uM incubated for 48 hrs by sulforhodamine B assay relative to control). Details: read-out: Activity.
Assay type: functional
Procedure, shortened: as §3

Row | Compound | growth at 10 µM [%]
31 | CCOc1ccc(-c2cc(N)n(S(=O)(=O)c3ccc(OC)cc3)n2)cc1 | 88.6

What follows are compounds tested on Hs-578T (assay: Growth inhibition of human Hs-578T cells assessed as cell growth at 10 uM incubated for 48 hrs by sulforhodamine B assay relative to control). Details: read-out: Activity.
Assay type: functional
Procedure, shortened: as §2

Row | Compound | growth at 10 µM [%]
32 | CCOc1ccc(-c2cc(N)n(S(=O)(=O)c3ccc(OC)cc3)n2)cc1 | 99.7

The compounds below were run on MDA-MB-468 (assay: Growth inhibition of human MDA-MB-468 cells assessed as cell growth at 10 uM incubated for 48 hrs by sulforhodamine B assay relative to control). Details: read-out: Activity.
Assay type: functional
Procedure, shortened: as §2

Row | Compound | growth at 10 µM [%]
33 | CCOc1ccc(-c2cc(N)n(S(=O)(=O)c3ccc(OC)cc3)n2)cc1 | 87.4

— ChEMBL document CHEMBL4715736, “Identification of anticancer agents based on the thieno[2,3-b]pyridine and 1H-pyrazole molecular scaffolds” (2016)
